Test results: ChEMBL document CHEMBL4052588, “Design of a Biased Potent Small Molecule Inhibitor of the Bromodomain and PHD Finger-Containing (BRPF) Proteins Suitable for Cellular and in Vivo Studies” (J Med Chem, 2017)
≈ marks a conversion by molar mass, not a printed value.

How the values were obtained:
[1] = biological target: Nucleosome-remodeling factor subunit BPTF (Homo sapiens, UniProt Q12830); assay: Inhibition of human His tagged FALZ incubated for 30 mins followed by addition of biotinylated peptide and further incubation for 30 mins measured by AlphaScreen assay
[2] = biological target: Transcription initiation factor TFIID subunit 1, TAF1 (Homo sapiens) (UniProt P21675); assay: Inhibition of human His tagged TAF1 incubated for 30 mins followed by addition of biotinylated peptide and further incubation for 30 mins measured by AlphaScreen assay
[3] = biological target: SWI/SNF-related matrix-associated actin-dependent regulator of chromatin subfamily A member 2 (Homo sapiens, UniProt P51531); assay: Inhibition of human SMARCA2A expressed in Escherichia coli BL21 after 1 hr by BROMOscan assay
Sequence of SWI/SNF-related matrix-associated actin-dependent regulator of chromatin subfamily A member 2 (P51531 whole entry): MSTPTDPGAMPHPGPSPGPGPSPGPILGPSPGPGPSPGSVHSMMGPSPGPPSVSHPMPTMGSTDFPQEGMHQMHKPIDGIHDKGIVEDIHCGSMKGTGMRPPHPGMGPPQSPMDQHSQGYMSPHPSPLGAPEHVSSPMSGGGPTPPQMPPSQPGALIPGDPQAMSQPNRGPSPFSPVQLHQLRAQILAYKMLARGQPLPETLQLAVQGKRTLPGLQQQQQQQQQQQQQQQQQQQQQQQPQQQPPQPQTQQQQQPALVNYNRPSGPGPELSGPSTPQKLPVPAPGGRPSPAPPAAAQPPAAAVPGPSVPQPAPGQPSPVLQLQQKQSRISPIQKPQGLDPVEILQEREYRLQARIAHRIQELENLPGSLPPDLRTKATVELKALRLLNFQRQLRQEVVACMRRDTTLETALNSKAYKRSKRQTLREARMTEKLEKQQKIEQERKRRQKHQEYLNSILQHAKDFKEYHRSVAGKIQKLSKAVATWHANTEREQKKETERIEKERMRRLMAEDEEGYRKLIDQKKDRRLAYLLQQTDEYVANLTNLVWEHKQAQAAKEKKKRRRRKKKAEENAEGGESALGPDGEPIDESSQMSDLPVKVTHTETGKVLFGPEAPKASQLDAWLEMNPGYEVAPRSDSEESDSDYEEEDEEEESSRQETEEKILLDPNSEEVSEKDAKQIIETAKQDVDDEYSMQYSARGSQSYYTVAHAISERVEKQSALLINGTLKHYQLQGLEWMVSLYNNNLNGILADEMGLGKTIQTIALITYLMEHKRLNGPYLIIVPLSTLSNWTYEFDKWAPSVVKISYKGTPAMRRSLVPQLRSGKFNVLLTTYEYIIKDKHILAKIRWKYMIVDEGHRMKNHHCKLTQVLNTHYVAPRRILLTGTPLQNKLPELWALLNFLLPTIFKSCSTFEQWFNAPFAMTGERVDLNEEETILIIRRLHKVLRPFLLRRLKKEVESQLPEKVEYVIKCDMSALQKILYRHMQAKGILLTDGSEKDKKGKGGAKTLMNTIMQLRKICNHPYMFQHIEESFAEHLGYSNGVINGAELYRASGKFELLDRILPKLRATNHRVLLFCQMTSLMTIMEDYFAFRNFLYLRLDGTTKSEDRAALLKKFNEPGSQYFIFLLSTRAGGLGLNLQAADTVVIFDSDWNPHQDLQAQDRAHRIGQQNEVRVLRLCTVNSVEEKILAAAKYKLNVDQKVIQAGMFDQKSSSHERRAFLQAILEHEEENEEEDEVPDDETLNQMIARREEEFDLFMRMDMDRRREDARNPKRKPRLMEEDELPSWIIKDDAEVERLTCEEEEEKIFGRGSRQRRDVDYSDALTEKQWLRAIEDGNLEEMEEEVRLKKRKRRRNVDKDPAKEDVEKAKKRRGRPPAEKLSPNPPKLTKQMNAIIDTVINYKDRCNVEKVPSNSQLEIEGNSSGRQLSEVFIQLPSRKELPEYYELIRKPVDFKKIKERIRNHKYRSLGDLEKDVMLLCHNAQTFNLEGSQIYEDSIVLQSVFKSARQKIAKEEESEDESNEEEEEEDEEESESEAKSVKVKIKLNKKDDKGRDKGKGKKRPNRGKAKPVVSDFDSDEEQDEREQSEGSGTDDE

[4] = biological target: Histone acetyltransferase KAT2B (Homo sapiens, UniProt Q92831); assay: Inhibition of human PCAF expressed in Escherichia coli BL21 after 1 hr by BROMOscan assay
Sequence of Histone acetyltransferase KAT2B (Q92831 whole entry): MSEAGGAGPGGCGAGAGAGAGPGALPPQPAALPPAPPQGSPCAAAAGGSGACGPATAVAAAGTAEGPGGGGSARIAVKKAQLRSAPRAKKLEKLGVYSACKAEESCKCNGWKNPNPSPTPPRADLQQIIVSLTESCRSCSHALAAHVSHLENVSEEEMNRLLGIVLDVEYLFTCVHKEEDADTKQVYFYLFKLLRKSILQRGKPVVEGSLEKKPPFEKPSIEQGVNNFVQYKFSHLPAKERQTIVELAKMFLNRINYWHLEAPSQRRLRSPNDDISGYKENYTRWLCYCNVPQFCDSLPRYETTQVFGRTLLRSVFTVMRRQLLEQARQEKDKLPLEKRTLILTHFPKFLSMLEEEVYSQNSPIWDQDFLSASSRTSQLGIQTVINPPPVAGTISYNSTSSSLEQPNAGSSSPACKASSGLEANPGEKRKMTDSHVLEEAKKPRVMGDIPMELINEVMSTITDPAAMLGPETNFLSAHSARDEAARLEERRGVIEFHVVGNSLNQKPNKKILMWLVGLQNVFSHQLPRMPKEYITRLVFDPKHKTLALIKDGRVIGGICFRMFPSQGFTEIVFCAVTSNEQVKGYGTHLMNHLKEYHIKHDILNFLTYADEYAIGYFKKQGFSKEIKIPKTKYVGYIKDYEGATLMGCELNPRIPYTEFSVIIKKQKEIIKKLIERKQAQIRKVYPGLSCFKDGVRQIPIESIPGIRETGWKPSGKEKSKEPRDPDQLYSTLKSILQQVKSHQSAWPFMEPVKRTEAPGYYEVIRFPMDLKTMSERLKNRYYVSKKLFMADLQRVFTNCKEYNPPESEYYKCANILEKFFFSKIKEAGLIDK

[5] = biological target: CREB-binding protein (Homo sapiens, UniProt Q92793); assay: Inhibition of human CREBBP expressed in Escherichia coli BL21 after 1 hr by BROMOscan assay
Sequence of CREB-binding protein (Q92793 whole entry): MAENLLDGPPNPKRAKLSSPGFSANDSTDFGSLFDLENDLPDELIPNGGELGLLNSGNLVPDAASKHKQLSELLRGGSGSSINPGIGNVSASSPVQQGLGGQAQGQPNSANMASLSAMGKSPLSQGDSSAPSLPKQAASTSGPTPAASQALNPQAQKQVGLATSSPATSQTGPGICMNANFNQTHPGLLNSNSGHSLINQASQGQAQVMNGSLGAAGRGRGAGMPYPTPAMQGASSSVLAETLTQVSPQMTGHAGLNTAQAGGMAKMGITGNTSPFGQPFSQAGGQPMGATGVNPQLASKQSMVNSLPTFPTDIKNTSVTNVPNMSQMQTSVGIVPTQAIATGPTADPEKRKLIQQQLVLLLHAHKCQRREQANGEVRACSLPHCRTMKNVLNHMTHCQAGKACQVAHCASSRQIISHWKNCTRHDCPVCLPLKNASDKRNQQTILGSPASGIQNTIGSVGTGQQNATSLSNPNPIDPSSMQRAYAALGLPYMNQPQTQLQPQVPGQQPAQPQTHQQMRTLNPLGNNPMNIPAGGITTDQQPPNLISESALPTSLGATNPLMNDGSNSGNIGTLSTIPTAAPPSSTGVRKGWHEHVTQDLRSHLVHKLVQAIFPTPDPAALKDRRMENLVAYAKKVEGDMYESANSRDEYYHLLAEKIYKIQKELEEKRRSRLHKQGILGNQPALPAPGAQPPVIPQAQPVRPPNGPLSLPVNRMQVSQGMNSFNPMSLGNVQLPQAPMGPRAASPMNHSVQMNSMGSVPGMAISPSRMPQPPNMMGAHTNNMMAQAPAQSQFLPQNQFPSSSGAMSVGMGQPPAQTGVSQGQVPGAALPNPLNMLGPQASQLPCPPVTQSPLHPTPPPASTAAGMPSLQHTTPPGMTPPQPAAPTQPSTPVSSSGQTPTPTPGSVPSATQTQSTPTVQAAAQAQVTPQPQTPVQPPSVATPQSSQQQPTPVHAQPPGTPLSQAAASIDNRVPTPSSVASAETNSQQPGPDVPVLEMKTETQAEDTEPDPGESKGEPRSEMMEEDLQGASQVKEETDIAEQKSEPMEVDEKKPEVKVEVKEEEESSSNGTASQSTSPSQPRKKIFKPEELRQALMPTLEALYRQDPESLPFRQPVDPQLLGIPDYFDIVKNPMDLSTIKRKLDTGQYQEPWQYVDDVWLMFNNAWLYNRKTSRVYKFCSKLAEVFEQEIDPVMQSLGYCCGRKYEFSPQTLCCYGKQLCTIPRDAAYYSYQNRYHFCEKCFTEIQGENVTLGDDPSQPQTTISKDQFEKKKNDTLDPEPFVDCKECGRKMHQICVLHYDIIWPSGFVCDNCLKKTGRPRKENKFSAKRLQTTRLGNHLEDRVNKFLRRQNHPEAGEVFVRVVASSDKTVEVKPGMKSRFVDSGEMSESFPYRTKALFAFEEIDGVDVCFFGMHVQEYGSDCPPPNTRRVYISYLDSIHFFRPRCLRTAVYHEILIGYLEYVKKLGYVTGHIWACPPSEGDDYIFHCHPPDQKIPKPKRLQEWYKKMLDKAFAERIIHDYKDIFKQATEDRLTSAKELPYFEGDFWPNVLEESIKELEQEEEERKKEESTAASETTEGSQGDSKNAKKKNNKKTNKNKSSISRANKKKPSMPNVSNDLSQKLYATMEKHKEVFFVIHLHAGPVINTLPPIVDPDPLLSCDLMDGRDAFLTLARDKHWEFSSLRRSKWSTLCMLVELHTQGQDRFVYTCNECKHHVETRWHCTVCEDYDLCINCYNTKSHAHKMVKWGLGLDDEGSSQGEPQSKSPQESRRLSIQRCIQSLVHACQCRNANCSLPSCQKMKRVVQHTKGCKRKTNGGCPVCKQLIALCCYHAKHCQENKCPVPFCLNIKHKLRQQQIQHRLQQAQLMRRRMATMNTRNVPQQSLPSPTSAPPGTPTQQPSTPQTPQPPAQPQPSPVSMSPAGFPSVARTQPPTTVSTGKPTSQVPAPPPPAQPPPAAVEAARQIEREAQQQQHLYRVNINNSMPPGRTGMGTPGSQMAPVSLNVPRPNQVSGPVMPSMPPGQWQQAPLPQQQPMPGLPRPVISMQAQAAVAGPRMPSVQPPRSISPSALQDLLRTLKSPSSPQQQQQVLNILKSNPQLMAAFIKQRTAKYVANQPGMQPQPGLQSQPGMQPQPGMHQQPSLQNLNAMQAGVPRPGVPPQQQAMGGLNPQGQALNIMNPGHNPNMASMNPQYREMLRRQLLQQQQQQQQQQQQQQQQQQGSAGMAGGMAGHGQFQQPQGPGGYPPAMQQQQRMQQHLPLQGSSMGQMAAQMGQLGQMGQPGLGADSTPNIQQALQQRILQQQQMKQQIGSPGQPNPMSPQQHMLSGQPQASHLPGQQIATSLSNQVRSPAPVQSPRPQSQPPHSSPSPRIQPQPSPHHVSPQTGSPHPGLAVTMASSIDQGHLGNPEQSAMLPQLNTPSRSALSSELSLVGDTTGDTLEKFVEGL

[6] = biological target: T1, Bromodomain-containing protein 1 (Homo sapiens, UniProt O95696); assay: Binding affinity to human BRPF2 by isothermal titration calorimetry
T1 sequence (O95696 whole entry): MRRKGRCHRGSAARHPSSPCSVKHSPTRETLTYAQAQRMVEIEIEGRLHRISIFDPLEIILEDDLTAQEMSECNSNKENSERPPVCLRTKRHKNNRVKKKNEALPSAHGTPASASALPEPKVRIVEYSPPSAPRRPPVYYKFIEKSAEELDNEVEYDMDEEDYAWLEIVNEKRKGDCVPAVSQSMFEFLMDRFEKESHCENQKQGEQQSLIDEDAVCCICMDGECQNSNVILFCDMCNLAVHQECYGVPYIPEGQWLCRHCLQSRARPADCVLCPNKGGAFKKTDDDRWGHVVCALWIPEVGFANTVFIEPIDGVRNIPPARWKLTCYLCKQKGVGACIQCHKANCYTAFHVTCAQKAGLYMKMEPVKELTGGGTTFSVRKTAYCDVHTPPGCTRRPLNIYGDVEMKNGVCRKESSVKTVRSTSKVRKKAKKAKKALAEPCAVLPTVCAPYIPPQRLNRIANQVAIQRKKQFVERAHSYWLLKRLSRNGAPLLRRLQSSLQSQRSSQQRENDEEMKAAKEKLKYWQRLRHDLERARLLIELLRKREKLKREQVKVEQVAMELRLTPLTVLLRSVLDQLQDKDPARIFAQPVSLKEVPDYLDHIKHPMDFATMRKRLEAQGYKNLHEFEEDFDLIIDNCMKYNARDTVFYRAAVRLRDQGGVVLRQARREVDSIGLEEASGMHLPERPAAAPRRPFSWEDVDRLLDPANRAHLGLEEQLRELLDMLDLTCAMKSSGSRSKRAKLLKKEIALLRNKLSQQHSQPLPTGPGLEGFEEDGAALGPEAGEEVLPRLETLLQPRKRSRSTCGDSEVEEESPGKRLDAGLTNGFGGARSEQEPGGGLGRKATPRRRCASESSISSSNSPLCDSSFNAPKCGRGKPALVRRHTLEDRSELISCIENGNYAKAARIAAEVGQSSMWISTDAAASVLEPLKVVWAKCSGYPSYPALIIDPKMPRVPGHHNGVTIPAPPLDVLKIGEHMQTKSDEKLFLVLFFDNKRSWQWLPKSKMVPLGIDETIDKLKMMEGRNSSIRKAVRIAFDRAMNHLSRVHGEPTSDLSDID

[7] = Growth inhibition of human Panc 02.03 cells after 72 hrs; assay type: functional; conditions: Panc 02.03, 72 h
[8] = system: COLO 205; assay: Growth inhibition of human COLO205 cells after 72 hrs; assay type: functional; conditions: COLO 205, 72 h
[9] = system: LoVo; assay: Growth inhibition of human LoVo cells after 72 hrs; assay type: functional
[10] = biological target: T1, Bromodomain-containing protein 1; assay: Inhibition of human His tagged BRPF2 incubated for 30 mins followed by addition of biotinylated peptide and further incubation for 30 mins measured by AlphaScreen assay
[11] = Intrinsic clearance in mouse liver microsomes; assay type: ADME, microsome; conditions: read-out: CLH
[12] = Volume of distribution in CD-1 mouse blood at 1 mg/kg, iv administered as bolus; assay type: ADME, organism-based; conditions: whole blood
Summary of the method: (§1)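 Female CD-1 mice (n = 3), single dosing: intravenous 1.0 mg/kg, or oral 3.0 mg/kg given as a suspension. Blood levels were followed over time to derive clearance, volume of distribution, elimination half-life, Cmax, Tmax, AUC0−∞, oral bioavailability and fraction absorbed.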

[13] = system: AGS; assay: Growth inhibition of human AGS cells after 72 hrs; assay type: functional
[14] = system: HuP-T4; assay: Growth inhibition of human HUPT4 cells after 72 hrs; assay type: functional; conditions: HuP-T4, 72 h
[15] = Aqueous solubility of compound; assay type: physicochemical; conditions: buffer
[16] = system: NCI-H1437; assay: Growth inhibition of human NCI-H1437 cells after 72 hrs; assay type: functional; conditions: NCI-H1437, 72 h
[17] = Growth inhibition of human MOLP8 cells after 72 hrs; assay type: functional; conditions: MOLP-8, 72 h
[18] = system: HepG2; assay: Growth inhibition of human HepG2 cells after 72 hrs; assay type: functional; conditions: HepG2, 72 h
[19] = system: LS180; assay: Growth inhibition of human LS180 cells after 72 hrs; assay type: functional; conditions: LS180, 72 h
[20] = Growth inhibition of human SW403 cells after 72 hrs; assay type: functional; conditions: SW-403, 72 h
[21] = Apparent permeability from basolateral to apical side in human Caco2 cells at 10 uM after 2 hrs by LC-MS/MS analysis; assay type: ADME, cell-based; conditions: Caco-2
[22] = Growth inhibition of human C99 cells after 72 hrs; assay type: functional; conditions: C99, 72 h
[23] = Tmax in CD-1 mouse blood at 3 mg/kg, po; assay type: ADME, organism-based; conditions: whole blood; summary of the method: as §1
[24] = system: Hs 766; assay: Growth inhibition of human Hs766T cells after 72 hrs; assay type: functional; conditions: Hs 766, 72 h
[25] = system: SW948; assay: Growth inhibition of human SW948 cells after 72 hrs; assay type: functional; conditions: SW948, 72 h
[26] = system: MV4-11; assay: Growth inhibition of human MV4-11 cells after 72 hrs; assay type: functional; conditions: MV4-11, 72 h
[27] = system: HCC1187; assay: Growth inhibition of human HCC1187 cells after 72 hrs; assay type: functional; conditions: HCC1187, 72 h
[28] = system: OCI-AML2; assay: Growth inhibition of human OCI-AML2 cells after 72 hrs; assay type: functional; conditions: OCI-AML2, 72 h
[29] = system: SNU-5; assay: Growth inhibition of human SNU5 cells after 72 hrs; assay type: functional; conditions: SNU-5, 72 h
[30] = Fraction absorbed in CD-1 mouse at 3 mg/kg, po; assay type: ADME, organism-based; conditions: in vivo, read-out: Fabs; summary of the method: as §1
[31] = Clearance in CD-1 mouse blood at 1 mg/kg, iv administered as bolus; assay type: ADME, organism-based; conditions: whole blood; summary of the method: as §1

In the case of `CCc1cc2cc(NS(=O)(=O)c3ccc(C#N)cc3)ccc2n(CC)c1=O`, the IC50 [1] is reported as > 20 µM, the IC50 [2] is reported as > 20 µM and the IC50 [3] is reported as 77 µM. For the same compound, the IC50 [4] was > 100 µM and the IC50 [5] was > 100 µM.
Work on `Cc1cc2cc(NS(=O)(=O)c3ccc(C#N)cc3)ccc2n(C)c1=O` yielded a Kd [6] of 210 nM, a GI50 [7] of 1 to 10 µM and a GI50 [8] of 1 to 10 µM. The GI50 [9] was 1 to 10 µM, the IC50 [10] was 760 nM and the microsomal CLint [11] was 14 µL/min/mg. It also gave a Vd [12] of 0.7 L/kg, a GI50 [13] of 1 to 10 µM and a GI50 [14] of 1 to 10 µM. It also gave a solubility [15] of 100 µM (≈ 35.3 µg/mL), a GI50 [16] of 1 to 10 µM and a GI50 [17] of 1 to 10 µM. For the same compound, the GI50 [18] was 1 to 10 µM, the GI50 [19] was 1 to 10 µM and the GI50 [20] was 1 to 10 µM. It also gave a Papp B→A at 2 h, 10 µM [21] of 50 ×10⁻⁶ cm/s, a GI50 [22] of 1 to 10 µM and a Tmax [23] of 1 h. For the same compound, the GI50 [24] was 1 to 10 µM, the GI50 [25] was 1 to 10 µM and the GI50 [26] was 9.9 µM. The GI50 [27] was 1 to 10 µM, the GI50 [28] was 1300 nM and the GI50 [29] was 1 to 10 µM. For the same compound, the Fa [30] was 51% and the clearance [31] was 4 mL/min/kg.
